{"source": "ChEMBL document CHEMBL1154060", "about": "“Synthesis and structure-activity relationship of Huprine derivatives as human acetylcholinesterase inhibitors” (Bioorg Med Chem, 2009)", "key": {"Cholinesterase [1]": {"molecular_target": "T1, Cholinesterase (Homo sapiens, UniProt P06276)", "T1 sequence (P06276 whole entry)": "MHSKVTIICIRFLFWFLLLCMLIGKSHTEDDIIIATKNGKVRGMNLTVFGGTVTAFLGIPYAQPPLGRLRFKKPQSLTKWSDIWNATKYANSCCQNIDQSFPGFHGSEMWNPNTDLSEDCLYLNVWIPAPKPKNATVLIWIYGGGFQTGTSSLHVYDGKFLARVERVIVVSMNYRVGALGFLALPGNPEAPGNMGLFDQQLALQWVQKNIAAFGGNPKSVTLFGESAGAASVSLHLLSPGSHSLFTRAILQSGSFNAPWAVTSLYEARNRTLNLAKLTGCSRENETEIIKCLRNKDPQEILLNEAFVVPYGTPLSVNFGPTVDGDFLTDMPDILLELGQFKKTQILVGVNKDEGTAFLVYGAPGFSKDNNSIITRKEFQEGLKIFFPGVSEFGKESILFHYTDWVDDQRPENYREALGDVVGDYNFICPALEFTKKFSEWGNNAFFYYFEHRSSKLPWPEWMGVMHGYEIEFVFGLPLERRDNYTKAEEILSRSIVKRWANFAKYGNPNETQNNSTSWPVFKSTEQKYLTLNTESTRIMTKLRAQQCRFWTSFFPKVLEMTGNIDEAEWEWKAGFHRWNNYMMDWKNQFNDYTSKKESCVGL", "experiment": "Inhibition of human recombinant BuChE assessed as enzyme activity reversion at 100 uM by Ellman's assay"}, "Acetylcholinesterase": {"molecular_target": "Acetylcholinesterase (Homo sapiens, UniProt P22303)", "sequence (P22303 whole entry)": "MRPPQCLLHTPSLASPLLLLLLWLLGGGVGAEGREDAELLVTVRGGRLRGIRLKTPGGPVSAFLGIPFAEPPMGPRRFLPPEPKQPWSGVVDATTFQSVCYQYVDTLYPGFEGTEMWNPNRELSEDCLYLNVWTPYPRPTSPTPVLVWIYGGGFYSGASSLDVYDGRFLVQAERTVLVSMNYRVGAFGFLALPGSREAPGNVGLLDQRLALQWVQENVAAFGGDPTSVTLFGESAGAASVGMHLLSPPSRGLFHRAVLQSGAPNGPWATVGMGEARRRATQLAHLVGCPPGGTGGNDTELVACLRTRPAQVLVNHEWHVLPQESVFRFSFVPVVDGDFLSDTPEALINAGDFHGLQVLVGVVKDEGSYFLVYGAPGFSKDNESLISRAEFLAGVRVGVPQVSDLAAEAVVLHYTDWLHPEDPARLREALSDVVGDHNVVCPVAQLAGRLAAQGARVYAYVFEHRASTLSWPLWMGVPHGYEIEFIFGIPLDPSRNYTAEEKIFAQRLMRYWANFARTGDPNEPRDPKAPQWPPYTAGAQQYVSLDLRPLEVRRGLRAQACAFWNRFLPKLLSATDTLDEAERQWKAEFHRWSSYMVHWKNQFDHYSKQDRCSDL", "experiment": "Inhibition of human recombinant AChE […] by Ellman's assay"}, "Homo sapiens": {"species": "Homo sapiens", "experiment": "Selectivity ratio of IC50 for human recombinant BuChE to IC50 for human recombinant AChE"}, "Cholinesterase [2]": {"molecular_target": "T1, Cholinesterase", "experiment": "Inhibition of human recombinant BuChE by Ellman's assay", "in_short": "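Ellman assay at 25 °C with 125 pM recombinant human enzyme: AChE with acetylthiocholine iodide, BuChE with butyrylthiocholine, substrate at 0.53 mM. Buffer was 0.1 M phosphate pH 7.4 with 15 mM NaCl, NaN3, BSA and DTNB. Inhibitor was preincubated with enzyme for at least 30 min. Rate read at 414 nm for 20 min against an inhibitor-free 100% control. Generally at least triplicate; IC50 by nonlinear regression.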"}, "Cholinesterase [3]": {"molecular_target": "T1, Cholinesterase", "experiment": "Inhibition of human recombinant BuChE assessed as enzyme activity reversion at 10 uM by Ellman's assay"}}}
{"smiles": "C#CCCCCCCN1CCc2cc(OC)c(OC)cc2C1c1ccc([N+](=O)[O-])cc1", "note": "(centres undefined)", "values": [{"measurement": "inhibition", "setting": "Cholinesterase [1]", "result": "< 1", "unit": "%"}, {"measurement": "IC50", "setting": "Acetylcholinesterase", "result": 2.92, "unit": "µM"}]}
{"smiles": "C#CCCCCCCN1CCc2cc(OC)c(OC)cc2C1c1cccc([N+](=O)[O-])c1", "note": "(centres undefined)", "values": [{"measurement": "inhibition", "setting": "Cholinesterase [1]", "result": "< 1", "unit": "%"}, {"measurement": "IC50", "setting": "Acetylcholinesterase", "result": 8.08, "unit": "µM"}]}
{"smiles": "CSc1n[nH]c2nc3c(c(N)c12)C1CC(C)=CC(C3)C1", "note": "(racemic)", "values": [{"measurement": "IC50", "setting": "Acetylcholinesterase", "result": 50, "unit": "µM"}]}
{"smiles": "CC1=CC2Cc3nc4cc(Cl)ccc4c(Cl)c3C(C1)C2", "note": "(racemic)", "values": [{"measurement": "IC50", "setting": "Acetylcholinesterase", "result": 22.4, "unit": "µM"}]}
{"smiles": "CCC1=CC2Cc3nc4cc(Cl)ccc4c(Cl)c3C(C1)C2", "note": "(racemic)", "values": [{"measurement": "IC50", "setting": "Acetylcholinesterase", "result": 19.2, "unit": "µM"}]}
{"smiles": "CCC1=CC2Cc3nc4cc(OC)c(OC)cc4c(N)c3C(C1)C2", "note": "(racemic)", "values": [{"measurement": "IC50", "setting": "Acetylcholinesterase", "result": 5.1, "unit": "µM"}]}
{"smiles": "CCC1=CC2Cc3nc4cc(Cl)ccc4c(NCCO)c3C(C1)C2", "note": "(racemic)", "values": [{"measurement": "Ratio IC50", "setting": "Homo sapiens", "result": 540}, {"measurement": "IC50", "setting": "Acetylcholinesterase", "result": 0.00675, "unit": "µM"}, {"measurement": "IC50", "setting": "Cholinesterase [2]", "result": 3.64, "unit": "µM"}]}
{"smiles": "CCCSc1nc2nc3c(c(N)c2s1)C1CC(C)=CC(C3)C1", "note": "(racemic)", "values": [{"measurement": "IC50", "setting": "Acetylcholinesterase", "result": 7.69, "unit": "µM"}]}
{"smiles": "COc1cc2nc3c(c(N)c2cc1OC)C1CC(C)=CC(C3)C1", "note": "(racemic)", "values": [{"measurement": "IC50", "setting": "Acetylcholinesterase", "result": 11.7, "unit": "µM"}]}
{"smiles": "CC1=CC2Cc3nc4oc(C)c(C)c4c(N)c3C(C1)C2", "note": "(racemic)", "values": [{"measurement": "IC50", "setting": "Acetylcholinesterase", "result": 4.78, "unit": "µM"}]}
{"smiles": "CC1=CC2Cc3nc4oc(C5CC5)nc4c(N)c3C(C1)C2", "note": "(racemic)", "values": [{"measurement": "IC50", "setting": "Acetylcholinesterase", "result": 50, "unit": "µM"}]}
{"smiles": "CC1=CC2Cc3nc4[nH]ncc4c(N)c3C(C1)C2", "note": "(racemic)", "values": [{"measurement": "IC50", "setting": "Acetylcholinesterase", "result": 50, "unit": "µM"}]}
{"smiles": "CC1=CC2Cc3nc4cc(Cl)ccc4c(NCCN=[N+]=[N-])c3C(C1)C2", "note": "(racemic)", "values": [{"measurement": "Ratio IC50", "setting": "Homo sapiens", "result": 270}, {"measurement": "IC50", "setting": "Acetylcholinesterase", "result": 0.00869, "unit": "µM"}, {"measurement": "IC50", "setting": "Cholinesterase [2]", "result": 2.35, "unit": "µM"}]}
{"smiles": "CCC1=CC2Cc3nc4cc(Cl)ccc4c(NCCN=[N+]=[N-])c3C(C1)C2", "note": "(racemic)", "values": [{"measurement": "Ratio IC50", "setting": "Homo sapiens", "result": 60}, {"measurement": "IC50", "setting": "Acetylcholinesterase", "result": 0.0137, "unit": "µM"}, {"measurement": "IC50", "setting": "Cholinesterase [2]", "result": 0.824, "unit": "µM"}]}
{"smiles": "CC1=CC2Cc3nc4cc(Cl)ccc4c(O)c3C(C1)C2", "note": "(racemic)", "values": [{"measurement": "IC50", "setting": "Acetylcholinesterase", "result": 14.7, "unit": "µM"}]}
{"smiles": "CC1=CC2Cc3nc4ncccc4c(N)c3C(C1)C2", "note": "(racemic)", "values": [{"measurement": "Ratio IC50", "setting": "Homo sapiens", "result": 0.4}, {"measurement": "IC50", "setting": "Acetylcholinesterase", "result": 0.81, "unit": "µM"}, {"measurement": "IC50", "setting": "Cholinesterase [2]", "result": 0.342, "unit": "µM"}]}
{"smiles": "CCC1=CC2Cc3nc4cnccc4c(N)c3C(C1)C2", "note": "(racemic)", "values": [{"measurement": "IC50", "setting": "Acetylcholinesterase", "result": 0.664, "unit": "µM"}]}
{"smiles": "COc1cc2c(cc1OC)C(c1cccc([N+](=O)[O-])c1)N(CCCCCCc1cn(CCNc3c4c(nc5cc(Cl)ccc35)CC3C=C(C)CC4C3)nn1)CC2", "note": "(racemic)", "values": [{"measurement": "Ratio IC50", "setting": "Homo sapiens", "result": "> 10000"}, {"measurement": "IC50", "setting": "Acetylcholinesterase", "result": 0.00395, "unit": "µM"}, {"measurement": "inhibition", "setting": "Cholinesterase [3]", "result": 6, "unit": "%"}]}
{"smiles": "CC1=CC2Cc3nc4cc(Cl)ccc4c(NC(=O)CCl)c3C(C1)C2", "note": "(racemic)", "values": [{"measurement": "IC50", "setting": "Acetylcholinesterase", "result": 2.51, "unit": "µM"}]}
{"smiles": "CC1=CC2Cc3nc4oc(C5CCC5)nc4c(N)c3C(C1)C2", "note": "(racemic)", "values": [{"measurement": "IC50", "setting": "Acetylcholinesterase", "result": 27.1, "unit": "µM"}]}
{"smiles": "CCCSc1nc2nc3c(c(N)c2s1)C1CC(CC)=CC(C3)C1", "note": "(racemic)", "values": [{"measurement": "IC50", "setting": "Acetylcholinesterase", "result": 7.27, "unit": "µM"}]}
{"smiles": "CC1=CC2Cc3nc4cc(Cl)ccc4c(NCCCl)c3C(C1)C2", "note": "(racemic)", "values": [{"measurement": "IC50", "setting": "Acetylcholinesterase", "result": 0.0433, "unit": "µM"}]}
{"smiles": "CCC1=CC2Cc3nc4oc(C)c(C)c4c(N)c3C(C1)C2", "note": "(racemic)", "values": [{"measurement": "IC50", "setting": "Acetylcholinesterase", "result": 6.45, "unit": "µM"}]}
{"smiles": "CC1=CC2Cc3nc4cc(Cl)ccc4c(NCCO)c3C(C1)C2", "note": "(racemic)", "values": [{"measurement": "IC50", "setting": "Acetylcholinesterase", "result": 0.00966, "unit": "µM"}]}
{"smiles": "CCC1=CC2Cc3nc4oc(C5CC5)nc4c(N)c3C(C1)C2", "note": "(racemic)", "values": [{"measurement": "IC50", "setting": "Acetylcholinesterase", "result": 50, "unit": "µM"}]}
{"smiles": "CCC1=CC2Cc3nc4ncccc4c(N)c3C(C1)C2", "note": "(racemic)", "values": [{"measurement": "IC50", "setting": "Acetylcholinesterase", "result": 0.855, "unit": "µM"}]}
{"smiles": "CCC1=CC2Cc3nc4cc(Cl)ccc4c(N)c3[C@@H](C1)C2", "note": "[HUPRINE X]", "values": [{"measurement": "IC50", "setting": "Acetylcholinesterase", "result": 0.0011, "unit": "µM"}]}
